Assay results taken from ChEMBL document CHEMBL5696442, “Discovery of type II inhibitors of TGFβ-activated kinase 1 (TAK1) and mitogen-activated protein kinase kinase kinase kinase 2 (MAP4K2)” (J Med Chem, 2015).
Activity calls are given as the source filed them. The rule behind the calls is not given here.

Legend:
[1] = biological target: Protein-tyrosine kinase 6 (Homo sapiens) (UniProt Q13882); assay: Inhibition of BRK (unknown origin) at 10 uM by Ambit Kinomescan binding assay relative to control
[2] = biological target: T1, Serine/threonine-protein kinase NLK (Homo sapiens) (UniProt Q9UBE8); assay: Inhibition of NLK (unknown origin) at 10 uM by Ambit Kinomescan binding assay relative to control; values are per cent of control
T1 sequence (whole entry): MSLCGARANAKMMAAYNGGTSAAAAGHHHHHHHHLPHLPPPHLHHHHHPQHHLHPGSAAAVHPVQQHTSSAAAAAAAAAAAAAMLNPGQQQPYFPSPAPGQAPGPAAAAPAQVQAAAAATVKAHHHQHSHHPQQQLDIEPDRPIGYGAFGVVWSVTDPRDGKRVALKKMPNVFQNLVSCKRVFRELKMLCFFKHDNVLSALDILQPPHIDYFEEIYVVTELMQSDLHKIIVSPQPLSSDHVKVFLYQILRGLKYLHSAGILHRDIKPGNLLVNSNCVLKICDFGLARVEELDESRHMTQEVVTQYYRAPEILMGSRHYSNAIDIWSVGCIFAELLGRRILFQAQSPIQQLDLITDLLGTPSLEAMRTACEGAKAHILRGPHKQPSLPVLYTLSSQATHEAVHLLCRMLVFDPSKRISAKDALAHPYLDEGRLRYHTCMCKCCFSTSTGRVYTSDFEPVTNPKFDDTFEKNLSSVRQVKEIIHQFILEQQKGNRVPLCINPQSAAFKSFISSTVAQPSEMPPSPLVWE

[3] = biological target: Myosin light chain kinase, smooth muscle (Homo sapiens) (UniProt Q15746); assay: Inhibition of MYLK (unknown origin) at 10 uM by Ambit Kinomescan binding assay
How it was run: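 In vitro ATP-site competition binding assay against a panel of over 420 kinases (KinomeScan), with compound tested at 10 or 1 μM.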

[4] = biological target: T2, Mitogen-activated protein kinase kinase kinase kinase 2 (Homo sapiens) (UniProt Q12851); assay: Inhibition of MAP4K2 Lys2 labeling site in human A-375 cells at 5 uM by KiNativ Profiling analysis relative to control; type: cell-based
T2 sequence (whole entry): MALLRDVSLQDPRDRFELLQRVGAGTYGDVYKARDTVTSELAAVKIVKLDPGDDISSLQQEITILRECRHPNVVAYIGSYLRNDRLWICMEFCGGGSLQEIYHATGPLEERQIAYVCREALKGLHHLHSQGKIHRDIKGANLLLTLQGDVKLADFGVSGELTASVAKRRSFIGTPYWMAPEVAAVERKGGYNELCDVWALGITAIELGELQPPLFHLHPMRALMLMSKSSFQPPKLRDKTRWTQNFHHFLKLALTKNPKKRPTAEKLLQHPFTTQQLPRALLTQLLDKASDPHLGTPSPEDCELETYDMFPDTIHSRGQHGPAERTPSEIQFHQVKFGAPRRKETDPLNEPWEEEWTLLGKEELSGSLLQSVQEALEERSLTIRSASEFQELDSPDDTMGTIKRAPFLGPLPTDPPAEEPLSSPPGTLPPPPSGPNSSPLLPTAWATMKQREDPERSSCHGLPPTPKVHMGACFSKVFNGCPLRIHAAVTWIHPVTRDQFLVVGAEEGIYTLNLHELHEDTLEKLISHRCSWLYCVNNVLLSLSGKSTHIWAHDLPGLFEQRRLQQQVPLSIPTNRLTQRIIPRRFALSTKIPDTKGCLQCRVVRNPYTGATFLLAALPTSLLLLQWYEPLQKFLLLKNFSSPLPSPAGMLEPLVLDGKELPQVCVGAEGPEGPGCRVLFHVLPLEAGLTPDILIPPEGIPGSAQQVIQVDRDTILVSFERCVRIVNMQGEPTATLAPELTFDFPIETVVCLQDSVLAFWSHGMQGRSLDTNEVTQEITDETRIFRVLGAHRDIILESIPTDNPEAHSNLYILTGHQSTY

[5] = biological target: DNA-PK/Ku70/Ku85 (Homo sapiens) (UniProt P78527+P12956+P13010); assay: Inhibition of DNAPK ATP labeling site harbouring KGGSWIQEINVAEKNWYPR in human A-375 cells at 5 uM by KiNativ Profiling analysis relative to control; type: cell-based
[6] = biological target: SRSF protein kinase 1 (Homo sapiens) (UniProt Q96SB4); assay: Inhibition of SRPK1 (unknown origin) at 1 uM by Ambit Kinomescan binding assay relative to control
[7] = biological target: T3, Receptor-interacting serine/threonine-protein kinase 4 (Homo sapiens) (UniProt P57078); assay: Inhibition of RIPK4 (unknown origin) at 1 uM by Ambit Kinomescan binding assay relative to control
T3 sequence (whole entry): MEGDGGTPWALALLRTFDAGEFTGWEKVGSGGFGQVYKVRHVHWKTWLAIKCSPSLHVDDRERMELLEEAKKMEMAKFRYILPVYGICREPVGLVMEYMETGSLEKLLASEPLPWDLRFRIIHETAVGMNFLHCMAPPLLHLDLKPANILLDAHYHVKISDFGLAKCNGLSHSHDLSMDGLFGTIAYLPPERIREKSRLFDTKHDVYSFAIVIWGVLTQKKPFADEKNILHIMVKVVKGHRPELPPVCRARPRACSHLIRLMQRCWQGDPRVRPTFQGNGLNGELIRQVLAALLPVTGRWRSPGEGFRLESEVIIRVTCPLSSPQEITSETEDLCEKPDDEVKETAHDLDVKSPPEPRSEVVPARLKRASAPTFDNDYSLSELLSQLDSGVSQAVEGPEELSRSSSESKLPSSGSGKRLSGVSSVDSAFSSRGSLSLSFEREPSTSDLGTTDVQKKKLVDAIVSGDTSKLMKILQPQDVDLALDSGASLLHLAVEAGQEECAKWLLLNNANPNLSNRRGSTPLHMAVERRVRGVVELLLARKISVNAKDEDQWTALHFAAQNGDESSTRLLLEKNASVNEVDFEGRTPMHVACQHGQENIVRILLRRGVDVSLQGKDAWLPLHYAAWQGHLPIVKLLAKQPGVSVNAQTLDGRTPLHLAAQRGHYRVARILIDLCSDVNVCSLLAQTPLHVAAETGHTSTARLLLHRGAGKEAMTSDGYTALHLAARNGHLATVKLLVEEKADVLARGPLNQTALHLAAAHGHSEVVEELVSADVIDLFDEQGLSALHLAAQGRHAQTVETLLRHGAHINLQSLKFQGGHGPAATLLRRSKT

[8] = biological target: Calcium/calmodulin-dependent protein kinase type II subunit gamma (Homo sapiens) (UniProt Q13555); assay: Inhibition of CaMK2g Lys1 labeling site harbouring TSTQEYAAKIINTKK in human Huh-7 cell lysate at 1 uM by KiNativ Profiling analysis relative to control; type: subcellular
[9] = biological target: Rho-associated protein kinase 2 (Homo sapiens) (UniProt O75116); assay: Inhibition of ROCK2 Lys2 labeling site in human Huh-7 cells at 1 uM by KiNativ Profiling analysis relative to control; type: cell-based
[10] = biological target: Serine/threonine-protein kinase 25 (Homo sapiens) (UniProt O00506); assay: Inhibition of YSK1 Lys2 labeling site in human Huh-7 cells at 1 uM by KiNativ Profiling analysis relative to control; type: cell-based
Sequence of Serine/threonine-protein kinase 25 (Homo sapiens) (O00506 whole entry, looked up): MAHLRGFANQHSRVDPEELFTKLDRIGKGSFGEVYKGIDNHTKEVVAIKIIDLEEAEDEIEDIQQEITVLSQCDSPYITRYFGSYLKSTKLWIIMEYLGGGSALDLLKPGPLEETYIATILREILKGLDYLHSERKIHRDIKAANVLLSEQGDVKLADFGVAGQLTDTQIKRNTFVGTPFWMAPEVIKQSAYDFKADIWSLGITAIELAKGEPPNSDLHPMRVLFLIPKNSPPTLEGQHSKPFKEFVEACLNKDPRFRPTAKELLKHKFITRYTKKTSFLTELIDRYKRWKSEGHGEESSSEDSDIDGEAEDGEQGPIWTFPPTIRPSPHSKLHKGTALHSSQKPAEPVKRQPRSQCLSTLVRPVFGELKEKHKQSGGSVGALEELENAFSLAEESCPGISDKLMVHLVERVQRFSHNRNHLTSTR

Sequence of Myosin light chain kinase, smooth muscle (Homo sapiens) (Q15746 whole entry): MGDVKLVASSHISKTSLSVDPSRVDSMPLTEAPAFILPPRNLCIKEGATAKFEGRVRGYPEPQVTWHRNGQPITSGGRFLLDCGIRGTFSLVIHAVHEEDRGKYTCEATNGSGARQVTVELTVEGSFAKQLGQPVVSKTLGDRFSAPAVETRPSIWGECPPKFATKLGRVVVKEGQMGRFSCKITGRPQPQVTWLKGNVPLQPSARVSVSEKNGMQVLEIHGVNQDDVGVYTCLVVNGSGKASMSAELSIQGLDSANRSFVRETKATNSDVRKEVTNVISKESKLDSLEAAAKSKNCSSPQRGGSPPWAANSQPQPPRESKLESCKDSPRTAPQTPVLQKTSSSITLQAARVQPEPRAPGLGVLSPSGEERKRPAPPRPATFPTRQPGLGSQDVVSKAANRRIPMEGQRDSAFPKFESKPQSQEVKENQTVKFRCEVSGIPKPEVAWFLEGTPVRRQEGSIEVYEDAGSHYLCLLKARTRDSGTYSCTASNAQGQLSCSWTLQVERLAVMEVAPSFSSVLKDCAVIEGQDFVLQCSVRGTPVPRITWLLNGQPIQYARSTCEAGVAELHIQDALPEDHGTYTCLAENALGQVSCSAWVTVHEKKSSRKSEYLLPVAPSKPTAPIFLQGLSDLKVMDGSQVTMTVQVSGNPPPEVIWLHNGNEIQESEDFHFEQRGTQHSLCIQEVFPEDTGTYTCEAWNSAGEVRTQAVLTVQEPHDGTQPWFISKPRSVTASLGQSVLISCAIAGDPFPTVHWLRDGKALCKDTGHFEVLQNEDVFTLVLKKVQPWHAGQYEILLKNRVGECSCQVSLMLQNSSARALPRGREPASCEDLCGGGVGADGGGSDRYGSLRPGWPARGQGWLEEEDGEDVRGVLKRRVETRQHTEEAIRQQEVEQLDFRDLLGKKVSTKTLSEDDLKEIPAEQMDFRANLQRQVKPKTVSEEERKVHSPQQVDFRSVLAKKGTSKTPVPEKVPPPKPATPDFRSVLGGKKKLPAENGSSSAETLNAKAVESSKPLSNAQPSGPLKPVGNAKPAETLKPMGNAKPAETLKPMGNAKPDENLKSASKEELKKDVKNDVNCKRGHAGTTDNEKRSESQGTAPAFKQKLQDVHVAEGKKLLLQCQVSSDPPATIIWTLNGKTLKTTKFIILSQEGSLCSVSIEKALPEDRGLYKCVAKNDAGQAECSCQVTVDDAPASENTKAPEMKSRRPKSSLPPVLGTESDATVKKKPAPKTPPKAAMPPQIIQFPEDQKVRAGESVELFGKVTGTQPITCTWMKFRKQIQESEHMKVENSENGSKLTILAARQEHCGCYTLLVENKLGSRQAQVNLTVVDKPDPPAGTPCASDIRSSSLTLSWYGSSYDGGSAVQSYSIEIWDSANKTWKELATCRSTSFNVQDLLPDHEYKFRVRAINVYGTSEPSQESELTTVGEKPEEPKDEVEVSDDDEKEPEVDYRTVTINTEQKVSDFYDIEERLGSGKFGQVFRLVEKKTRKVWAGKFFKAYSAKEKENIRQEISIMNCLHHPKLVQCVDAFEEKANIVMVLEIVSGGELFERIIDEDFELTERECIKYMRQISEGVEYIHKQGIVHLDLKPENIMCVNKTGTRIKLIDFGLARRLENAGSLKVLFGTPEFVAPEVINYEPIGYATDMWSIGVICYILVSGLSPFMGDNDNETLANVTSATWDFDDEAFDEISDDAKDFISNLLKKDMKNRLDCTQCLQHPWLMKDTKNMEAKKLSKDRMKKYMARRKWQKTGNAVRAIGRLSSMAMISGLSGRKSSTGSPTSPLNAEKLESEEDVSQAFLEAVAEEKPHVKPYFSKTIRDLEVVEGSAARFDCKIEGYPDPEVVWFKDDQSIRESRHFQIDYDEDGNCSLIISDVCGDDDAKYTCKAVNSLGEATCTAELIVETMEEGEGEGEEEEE
Sequence of SRSF protein kinase 1 (Homo sapiens) (Q96SB4 whole entry): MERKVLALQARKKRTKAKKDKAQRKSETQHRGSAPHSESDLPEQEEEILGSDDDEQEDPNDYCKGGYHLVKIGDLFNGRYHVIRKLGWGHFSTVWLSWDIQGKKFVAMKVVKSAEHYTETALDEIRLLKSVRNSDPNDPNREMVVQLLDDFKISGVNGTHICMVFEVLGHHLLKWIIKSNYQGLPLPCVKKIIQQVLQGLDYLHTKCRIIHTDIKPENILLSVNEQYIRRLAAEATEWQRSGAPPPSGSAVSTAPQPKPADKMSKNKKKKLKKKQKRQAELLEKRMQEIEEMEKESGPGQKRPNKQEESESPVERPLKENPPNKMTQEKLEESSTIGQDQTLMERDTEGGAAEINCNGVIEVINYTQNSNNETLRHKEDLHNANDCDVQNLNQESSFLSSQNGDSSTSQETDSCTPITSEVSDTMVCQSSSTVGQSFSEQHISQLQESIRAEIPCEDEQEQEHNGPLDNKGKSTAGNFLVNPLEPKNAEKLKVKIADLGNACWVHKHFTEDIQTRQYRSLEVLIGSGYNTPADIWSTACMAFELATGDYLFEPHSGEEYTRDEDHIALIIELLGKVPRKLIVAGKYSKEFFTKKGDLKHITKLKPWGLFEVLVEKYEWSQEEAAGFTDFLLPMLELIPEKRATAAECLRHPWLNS
Sequence of Calcium/calmodulin-dependent protein kinase type II subunit gamma (Homo sapiens) (Q13555 whole entry): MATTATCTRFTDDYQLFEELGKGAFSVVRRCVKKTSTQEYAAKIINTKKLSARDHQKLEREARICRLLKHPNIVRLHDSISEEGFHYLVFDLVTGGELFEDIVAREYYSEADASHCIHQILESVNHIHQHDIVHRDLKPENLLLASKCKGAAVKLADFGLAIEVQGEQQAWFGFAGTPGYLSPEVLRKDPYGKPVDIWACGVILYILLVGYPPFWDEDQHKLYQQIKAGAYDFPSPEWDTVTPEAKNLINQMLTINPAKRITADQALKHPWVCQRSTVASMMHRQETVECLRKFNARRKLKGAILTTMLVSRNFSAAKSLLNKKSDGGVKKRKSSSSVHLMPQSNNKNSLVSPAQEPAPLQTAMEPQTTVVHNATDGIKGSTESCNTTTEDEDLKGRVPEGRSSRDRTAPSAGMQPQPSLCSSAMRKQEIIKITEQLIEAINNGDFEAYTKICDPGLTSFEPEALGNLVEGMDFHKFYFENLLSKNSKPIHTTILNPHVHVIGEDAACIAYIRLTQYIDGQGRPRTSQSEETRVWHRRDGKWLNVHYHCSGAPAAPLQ
Sequence of Protein-tyrosine kinase 6 (Homo sapiens) (Q13882 whole entry, looked up): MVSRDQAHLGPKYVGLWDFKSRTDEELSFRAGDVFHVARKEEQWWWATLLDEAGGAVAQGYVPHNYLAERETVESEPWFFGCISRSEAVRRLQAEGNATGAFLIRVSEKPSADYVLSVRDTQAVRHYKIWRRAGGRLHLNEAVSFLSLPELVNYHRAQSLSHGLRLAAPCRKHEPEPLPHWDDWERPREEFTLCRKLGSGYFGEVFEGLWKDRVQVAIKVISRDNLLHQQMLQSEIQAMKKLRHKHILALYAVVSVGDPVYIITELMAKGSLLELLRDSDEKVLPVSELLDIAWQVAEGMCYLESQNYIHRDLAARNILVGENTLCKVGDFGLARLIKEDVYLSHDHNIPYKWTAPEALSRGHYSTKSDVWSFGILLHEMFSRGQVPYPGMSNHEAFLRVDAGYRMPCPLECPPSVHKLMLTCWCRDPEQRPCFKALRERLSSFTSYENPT

`CCN1CCN(Cc2ccc(NC(=O)c3ccc(C)c(Oc4ccnc5[nH]ccc45)c3)cc2C(F)(F)F)CC1` was tested, and the inhibition [1] was 28%, the percent of control [2] was 14% and the inhibition [3] was “inactive”. It also gave an inhibition [4] of 94% and an inhibition [5] of 7.9%.

`CCN1CCN(Cc2ccc(NC(=O)c3ccc(C)c(/C=C/c4cnc5[nH]ccc5c4OC)c3)cc2C(F)(F)F)CC1` showed an inhibition [6] of 28% and an inhibition [7] of 100%.

Work on `CNc1cc(Oc2cc(C(=O)Nc3cc(N4CCN(C)CC4)cc(C(F)(F)F)c3)ccc2C)ncn1` yielded an inhibition [8] of 8.6%, an inhibition [9] of -1% and an inhibition [10] of 25.2%.
